Hits are enriched below; roughly 0.83% of the tested compounds scored in any of these assays.
RGS8-Gao reg = RGS8-Galphao binding modulators, primary screen, biochemical, multiplexed bead flow cytometry; actives lie on both sides; response (percent of control binding), % at 10 µM; 0.34% of 220,000 active; AID 1423, 2008; in the data active = response below about 60% or above about 140%; inactive = in between;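 also: Galphao activated as the GDP aluminium fluoride complex binding bead-coupled RGS8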
Target sequence (P09471 whole entry, looked up): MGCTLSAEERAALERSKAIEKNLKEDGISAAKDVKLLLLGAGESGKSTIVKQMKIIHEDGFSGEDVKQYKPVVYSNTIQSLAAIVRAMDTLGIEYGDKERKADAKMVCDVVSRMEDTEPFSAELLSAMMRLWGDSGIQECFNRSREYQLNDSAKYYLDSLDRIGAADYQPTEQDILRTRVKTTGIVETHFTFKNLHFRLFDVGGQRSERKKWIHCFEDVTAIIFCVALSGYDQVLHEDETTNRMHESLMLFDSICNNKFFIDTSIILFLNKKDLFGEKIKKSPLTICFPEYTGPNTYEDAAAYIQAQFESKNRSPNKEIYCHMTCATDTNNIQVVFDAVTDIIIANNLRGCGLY
ABCG2 block = ABCG2 efflux pump inhibitors, primary screen, multiplex with ABCB1, IgMXP3 cells, flow cytometry | AID 1325, 2008 | inhibition, % at 6.6 µM | 0.1% of 190,000 active | JC-1 efflux | Broad substrate specificity ATP-binding cassette transporter ABCG2 (Homo sapiens), Q9UNQ0;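 active = inhibition above 80%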;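 also: 0% = DMSO and 100% = nicardipine control wells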
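Test system: IgMXP3 (ABCG2) plus far-red-tagged CCRF-Adr (ABCB1) cells / Amount: 3 million cells/mL in well / Reagent: JC-1 transporter substrate / Timing: 10 min compound exposure, 25 °C / Signal: flow cytometry, 530 nm JC-1 signal / Read-out: percent efflux inhibition, scaled nicardipine 100% to DMSO 0% / Benchmarks: nicardipine as high control, DMSO as low control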
ABCB1 block = ABCB1 efflux pump inhibitors, primary screen, cell-based, multiplex, flow cytometry, ABCG2 counter-screen; ATP-dependent translocase ABCB1 (Homo sapiens), P08183; CCRF-Adr cells, JC-1 efflux; inhibition, % at 6.6 µM; 0.067% of 190,000 active; AID 1326, 2008; in the data active = inhibition above about 40%;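 also: 0% = vehicle and 100% = reference inhibitor; higher value means more JC-1 retained so stronger ABCB1 efflux block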
RGS7-Gao reg = RGS7-Galphao binding modulators, primary screen, biochemical, multiplexed bead flow cytometry; Guanine nucleotide-binding protein G(o) subunit alpha (Homo sapiens), P09471; actives lie on both sides; binding response (% of control), % at 10 µM; 0.35% of 220,000 active; in the data active = binding response below about 49% or above about 150%; inconclusive = no clear call, values can overlap the other calls; inactive = in between;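 also: fluorescent Galphao held in activated GDP-AlF4 state binding bead-coupled RGS7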
RGS4-Gao reg = modulators of RGS4 binding to Galphao, primary screen, biochemical, multiplexed bead flow cytometry; Guanine nucleotide-binding protein G(o) subunit alpha (Homo sapiens), P09471; actives lie on both sides; binding response (% of control), % at 10 µM; 0.33% of 220,000 active; in the data active = binding response below about 49% or above about 150%; inactive = in between;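 also: fluorescent Galphao activated with aluminum fluoride binding bead-coupled RGS4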
RGS16-Gao = modulators of RGS16 binding to Galphao, primary screen, biochemical, human proteins, multiplexed bead flow cytometry; Regulator of G-protein signaling 16 (Homo sapiens) + Guanine nucleotide-binding protein …; bead-based flow cytometry RGS16-Galphao binding, fluorescence; actives lie on both sides; binding response (% of control), % at 10 µM; 0.38% of 220,000 active;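 also: Galphao activated by GDP with aluminum fluoride before binding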
RGS-Gao = modulators of RGS–Galpha-o binding, primary screen, biochemical, multiplexed beads, flow cytometry, RGS4/7/8/16/19 | multiplexed bead flow cytometry | shares compounds with RGS16-Gao | RGS4–Galpha-o binding response, % at 10 µM | 99% of 1,600 active | AID 1504, 2009;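 also: fluorescently labeled Galpha-o bound to GDP with aluminium fluoride binding biotinylated RGS beads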
Biotin-avidin = disruption of biotin probe capture by avidin, counter-screen for RGS protein interaction modulators, biochemical, flow cytometry, bead-based; inhibition, % at 10 µM; shares compounds with RGS16-Gao; streptavidin beads, fluorescein-biotin binding; 1,700 tested, under 10 active;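 active = inhibition above 50%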;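 also: median green fluorescence of gated singlet beads compared with DMSO control wells; 0% = DMSO wells and 100% = complete loss of bead fluorescence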
RGS8-Gao confirm = RGS8-Galphao binding modulators, confirmation, biochemical, multiplexed bead flow cytometry, single concentration; binding response (% of control), % at 10 µM; 3% of 1,700 active; shares compounds with RGS16-Gao; bead-based flow cytometry RGS8-Galphao binding, fluorescence; actives lie on both sides; in the data active = binding response below about 72% or above about 130%; inactive = in between;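 also: Galphao activated as GDP AlF4 complex before binding bead RGS8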
RGS7-Gao single = RGS7-Galphao binding modulators, confirmation, biochemical, multiplexed bead flow cytometry, single concentration. shares compounds with RGS16-Gao. bead-based flow cytometry RGS7-Galphao binding; actives lie on both sides. response (percent of control binding), % at 10 µM. 7.8% of 1,700 active. AID 1837, 2009; in the data active = response below about 75% or above about 130%; inactive = in between;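 also: fluorescent Galphao activated with GDP and aluminum fluoride binding bead-coupled RGS7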
RGS16-Gao conf = modulators of RGS16-Galphao protein binding, confirmation, biochemical, single concentration, multiplexed bead flow cytometry; response (% of control binding), % at 10 µM; shares compounds with RGS16-Gao; AID 1838, 2009; bead-based flow cytometry; actives lie on both sides; 4% of 1,700 active; in the data active = response below about 74% or above about 130%; inactive = in between;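 also: Galphao activated as the GDP aluminium fluoride complex binding bead-coupled RGS16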
RGS4-Gao single = modulators of RGS4-Galphao protein binding, confirmation, biochemical, single concentration, multiplexed bead flow cytometry; 4% of 1,700 active; binding response (% of control), % at 10 µM; shares compounds with RGS16-Gao; actives lie on both sides; in the data active = binding response below about 74% or above about 130%; inactive = in between
RGS19-Gao single = regulators of RGS19-Galphao binding, confirmation, biochemical, single point, multiplexed bead flow cytometry; shares compounds with RGS16-Gao; bead-based flow cytometry RGS19-Galphao binding; actives lie on both sides; response (percent of control binding), % at 10 µM; 5% of 1,700 active; in the data active = response below about 50% or above about 160%; inactive = in between;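 also: 100% = no compound control and 0% = blank background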
Target sequence (P09471 whole entry, looked up): as above
Target sequence (P49795 whole entry, looked up): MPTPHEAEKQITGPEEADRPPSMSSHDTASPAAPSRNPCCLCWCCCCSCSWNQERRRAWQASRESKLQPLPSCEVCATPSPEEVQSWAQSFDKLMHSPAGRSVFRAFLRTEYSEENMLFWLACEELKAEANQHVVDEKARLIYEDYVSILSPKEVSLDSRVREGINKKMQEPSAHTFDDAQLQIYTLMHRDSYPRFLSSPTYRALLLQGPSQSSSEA
An asterisk follows results filed as active; [ ] = remark or other dose. Unless noted, no rule for the calls is given here.

Results for N#C/C(=C\c1c[nH]c2ccccc12)C(N)=O ?
RGS8-Gao reg: 102.7; RGS7-Gao reg: inconclusive; RGS4-Gao reg: 105.2; RGS16-Gao: 101.8

What do the screens show for `O=P(CCO)(c1ccccc1)c1ccccc1`?
RGS8-Gao reg: 90.2; ABCG2 block: 0.0; ABCB1 block: -0.1; RGS7-Gao reg: 165.8*[activator]; RGS4-Gao reg: 104.1; RGS16-Gao: 99.6; RGS-Gao: 104.1*; Biotin-avidin: -0.1; RGS8-Gao confirm: 99.3; RGS7-Gao single: 101.5; RGS16-Gao conf: 100.8; RGS4-Gao single: 100.6; RGS19-Gao single: 107.5

What do the screens show for `CCN(CC)CC#CC(OC)(c1ccccc1)c1ccccc1`?
RGS8-Gao reg: 105.9; ABCG2 block: 1.1; ABCB1 block: -0.1; RGS7-Gao reg: 104.5; RGS4-Gao reg: 107.9; RGS16-Gao: 104.9

How did CC(C)(C)c1nnc(NC(=O)CS(=O)(=O)Cc2ccccc2)s1 do in these assays?
RGS8-Gao reg: 56.6*; ABCG2 block: -0.4; ABCB1 block: -0.1; RGS7-Gao reg: 51.4; RGS4-Gao reg: 86.5; RGS16-Gao: 61.3; RGS-Gao: 86.5*; Biotin-avidin: -0.7; RGS8-Gao confirm: 103.0; RGS7-Gao single: 101.7; RGS16-Gao conf: 102.0; RGS4-Gao single: 100.5; RGS19-Gao single: 94.5

How did COc1ccc(CCNC(=O)COC(=O)C23CC4CC(CC(C4)C2)C3)cc1 do in these assays?
RGS8-Gao reg: 89.5; ABCG2 block: -6.1; ABCB1 block: -1.1; RGS7-Gao reg: 90.0; RGS4-Gao reg: 92.6; RGS16-Gao: 70.6

Results for Cc1cc(C)c(C)c(S(=O)(=O)N2CCN(c3ccc(O)cc3)CC2)c1C ?
RGS8-Gao reg: 103.2; ABCG2 block: 1.2; ABCB1 block: 0.4; RGS7-Gao reg: 101.6; RGS4-Gao reg: 102.2; RGS16-Gao: 108.9

What do the screens show for `CC(NC(=O)c1sc2cc([N+](=O)[O-])ccc2c1Cl)C(C)(C)C` (stereo not given)?
RGS8-Gao reg: 79.7; ABCG2 block: 2.5; ABCB1 block: 0.3; RGS7-Gao reg: 98.4; RGS4-Gao reg: 98.3; RGS16-Gao: 15.2*; RGS-Gao: 98.3*; Biotin-avidin: 1.0; RGS8-Gao confirm: 64.8*; RGS7-Gao single: 113.0; RGS16-Gao conf: 40.8*; RGS4-Gao single: 88.7; RGS19-Gao single: 15.9*

What do the screens show for `CC(C)(C)NC(=O)COC(=O)CCC(=O)c1ccc(Cl)cc1`?
RGS8-Gao reg: 20.6*; ABCG2 block: 0.4; ABCB1 block: 0.2; RGS7-Gao reg: 22.1*; RGS4-Gao reg: 25.1*; RGS16-Gao: 15.0*; Biotin-avidin: -0.2; RGS8-Gao confirm: 100.3; RGS7-Gao single: 106.0; RGS16-Gao conf: 101.5; RGS4-Gao single: 104.5; RGS19-Gao single: 99.9

Results for COCCn1c(C)cc(/C=C2/SC(=O)N(C(C)C(=O)OC)C2=O)c1C (stereo not given) ?
RGS8-Gao reg: 107.1; RGS7-Gao reg: inconclusive; RGS4-Gao reg: 221.6*[activator]; RGS16-Gao: 224.9*[activator]; Biotin-avidin: 1.3; RGS8-Gao confirm: 100.2; RGS7-Gao single: 96.5; RGS16-Gao conf: 97.2; RGS4-Gao single: 97.5; RGS19-Gao single: 90.9

How did CC(=O)N(c1ccccc1)c1nnc(-c2cnc(C)cn2)s1 do in these assays?
RGS8-Gao reg: 101.3; ABCG2 block: 3.6; ABCB1 block: 0.7; RGS7-Gao reg: 102.0; RGS4-Gao reg: 99.6; RGS16-Gao: 107.3

What do the screens show for `O=C1CCCc2ccccc2N1Cc1ccc(F)cc1`?
RGS8-Gao reg: 102.7; ABCG2 block: 5.6; ABCB1 block: 1.4; RGS7-Gao reg: 169.9*[activator]; RGS4-Gao reg: 111.4; RGS16-Gao: 103.5; RGS-Gao: 111.4*; Biotin-avidin: -0.1; RGS8-Gao confirm: 101.9; RGS7-Gao single: 103.5; RGS16-Gao conf: 107.0; RGS4-Gao single: 103.8; RGS19-Gao single: 95.2

How did CC(=O)Oc1ccc(C2OC(=O)c3ccccc3N2C(C)=O)cc1 (stereo not given) do in these assays?
RGS8-Gao reg: 106.0; ABCG2 block: -0.1; ABCB1 block: 0.1; Biotin-avidin: -0.2; RGS8-Gao confirm: 97.5; RGS7-Gao single: 97.5; RGS16-Gao conf: 96.2; RGS4-Gao single: 98.1; RGS19-Gao single: 99.9

What do the screens show for `O=c1c2cc(N3CCOCC3)ccc2[nH]c(=S)n1CCCN1CCCCCC1`?
RGS8-Gao reg: 99.6; ABCG2 block: 5.5; ABCB1 block: 0.8; RGS7-Gao reg: 99.2; RGS4-Gao reg: 99.6; RGS16-Gao: 101.6

Screening data from PubChem BioAssay.
